Experimental data reported in PubChem BioAssay.
Active and inactive are the calls of the source.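 The calls were made as follows, unless noted: active = fluorescence slope after compound addition differing from the mean of all tested samples at 99.7% confidence, mostly higher but some lower; inactive = the rest.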

Target: Muscarinic acetylcholine receptor M4 (Homo sapiens) (UniProt P08173)
Assay: M4-linked GIRK flux change, two-sided – cell-based, HEK293 M4/GIRK, thallium flux, BTC-AM, M4 allosteric agonist project, primary screen (AID 625);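 also: thallium influx through GIRK channels coupled to M4 in HEK293 cells with BTC-AM dye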
Settings: at 10 µM, actives lie on both sides
Procedure, shortened: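 assay system = HEK293 cells with M4 receptor and GIRK channels | medium = pH 7.3 thallium assay buffer | doses = 10 µM final, single point | timing = cells overnight at 37 °C, BTC-AM loading 1 h, reads 2 min total | signal = BTC-AM fluorescence, 1 Hz kinetic reads | read-out = post-addition slope, 15–24 s, of baseline-normalized fluorescence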

Chain of Muscarinic acetylcholine receptor M4 (Homo sapiens) (P08173 whole entry, looked up): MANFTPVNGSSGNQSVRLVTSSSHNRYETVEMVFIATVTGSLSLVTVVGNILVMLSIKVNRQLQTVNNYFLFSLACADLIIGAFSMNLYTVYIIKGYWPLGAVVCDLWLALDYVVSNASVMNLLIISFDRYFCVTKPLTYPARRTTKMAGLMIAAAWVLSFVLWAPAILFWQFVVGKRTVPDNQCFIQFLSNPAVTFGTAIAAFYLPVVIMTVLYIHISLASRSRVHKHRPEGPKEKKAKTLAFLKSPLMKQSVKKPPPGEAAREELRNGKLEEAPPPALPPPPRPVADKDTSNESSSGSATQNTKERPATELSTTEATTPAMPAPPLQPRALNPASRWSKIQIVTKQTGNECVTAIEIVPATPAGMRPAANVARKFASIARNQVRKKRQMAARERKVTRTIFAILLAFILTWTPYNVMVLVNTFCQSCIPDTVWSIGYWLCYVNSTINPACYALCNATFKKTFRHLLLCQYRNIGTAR

Fluorescence slope, inactive:
COc1cc(C(=O)Nc2ccc3c(c2)C(=O)N(CCC(=O)O)C3=O)cc(OC)c1OC 0.00491
Cc1cc(NC(=O)c2ccc3nc(-c4ccccc4)c(-c4ccccc4)nc3c2)no1 0.00551
Cc1ccc2c(c1C)NC(C)CC2C (stereo not given) 0.0052
Cn1c(CCCNC(=O)c2ccccc2)nc2ccccc21 0.00743
CCOc1ccc(N2CC(C(=O)Nc3ccc(F)cc3F)CC2=O)cc1 (stereo not given) 0.00677
CC(=O)Nc1nc(C)c(-c2csc(Nc3ccc(O)cc3)n2)s1 0.00314
O=C(NCc1ccco1)C1CCN(C(=O)c2cc3sccc3n2Cc2ccc(F)cc2)CC1 0.00956
O=C(COC(=O)C1(c2ccccc2F)CCCC1)NC1CCS(=O)(=O)C1 (stereo not given) 0.00752
N#CC1=C(N)Oc2n[nH]c(-c3cccs3)c2C1c1cccs1 (stereo not given) 0.00605
NC(=O)C1(N2CCCCC2)CCN(Cc2ccccc2Cl)CC1 0.0052
CCCCc1ccc(NC(=O)c2c(C)noc2C)cc1 0.00365
CC(=O)Oc1cccc(/C=c2\sc3nc(-c4ccco4)nn3c2=O)c1 0.00624
CCN(CC)S(=O)(=O)c1ccc2oc(C(=O)O)c(C)c2c1 0.00522
Cc1noc(C)c1COc1cccc(C(=O)Oc2ccc3c(c2)OCO3)c1 0.00685
CCOC(=O)COc1ccc(S(=O)(=O)Nc2ccc3c(c2)OCO3)cc1 0.00399
COc1ccc(N(CC(=O)N2CCN(Cc3ccc4c(c3)OCO4)CC2)S(C)(=O)=O)cc1OC 0.00506
CNC(=O)CN(C#N)c1nc(N(C)C)nc(N(C)C)n1 0.00632
COc1cccc(-n2c(C)nc3c(cnn3-c3ccc(C)cc3)c2=O)c1 0.00597
Cc1ccccc1-c1nc(CN2CCC(C(=O)NCCCN3CCOCC3)CC2)c(C)o1 0.00497
Cc1nc2cc(NC(=O)N3CC4(C)CC3CC(C)(C)C4)ccc2n1C (stereo not given) 0.00526
CS(=O)(=O)N(CC(=O)N1CCN(c2cccc(Cl)c2)CC1)C1CCCCC1 0.00576
CC(C)(C)n1ncc2c(=O)n(CC(=O)NCCc3ccccc3)cnc21 0.0063
CCCCc1cc(=O)oc2cc(C)cc(OC(C)C(=O)O)c12 (stereo not given) 0.00603
CC(C)(C)c1ccccc1NC(=O)c1cccnc1 0.00439
Cc1cc(-c2ccccc2)c2nncn2n1 0.00457
Cc1ccc(-c2nnn(CC(=O)N(CC(=O)NCC3CCCO3)c3ccccc3)n2)o1 (stereo not given) 0.00876
C=CCSc1nnc(-c2ccccc2NC(C)=O)c(=O)[nH]1 0.00542
Cn1c(=O)c2c(nc(SCC(=O)NCc3ccc4c(c3)OCO4)n2Cc2ccccc2)n(C)c1=O 0.0042
COc1cc(C(=O)N2CCC(c3nc(-c4cccnc4)no3)CC2)cc(OC)c1OC 0.00617
CC1CCc2nc(NC(=O)CN3CCN(Cc4ccc5c(c4)OCO5)CC3)sc2C1 (stereo not given) 0.00492
O=C(CCCn1c(=O)c2sccc2n(Cc2ccc(F)cc2)c1=O)NCc1ccco1 0.00594
Cc1ccc2cc(CN(CC(C)C)C(=O)C3CCCO3)c(=O)[nH]c2c1 (stereo not given) 0.00521
CCOc1ccc(C(=O)N(CN2CCCC2=O)c2ccc(C)cc2)cc1 0.0056
CCCCCc1c(O)c2ccccc2[nH]c1=O 0.00337
CC1CCN(S(=O)(=O)c2ccc(NC(=O)CSc3nnnn3C)cc2)CC1 0.00682
O=C(c1nc2n(n1)C(c1ccc(Cl)cc1)C=C(c1ccccc1)N2)N1CCOCC1 (stereo not given) 0.00624
Cc1nc2cccc(C(=O)NC3CCCCC3)c2o1 0.00546
COc1ccccc1-c1nnc2sc(-c3ccc(N(C)C)cc3)nn12 0.00532
O=C(Nc1cccc(C(F)(F)F)c1)c1cccnc1N1CCCC1 0.00477
CCNC(=O)C1CC(=O)N(Cc2ccc3c(c2)OCO3)C(=Nc2ccc(OCC)cc2)S1 (stereo not given) 0.00371

System: not listed separately
Assay: blockers of RIG-like receptor reporter activation – cell-based, Sendai virus stimulus, luciferase, 10K MLSCN set, TLR/RLR signaling modifier project, primary screen (AID 602276;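 active = inhibition at or above 50% at 10 µM; inactive = inhibition below 50%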;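 also: firefly luciferase from ISG56 promoter only with Renilla not read in this screen; 0% = Sendai virus plus DMSO and 100% = medium plus DMSO without virus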)
Settings: HEK293 RL24 IRF3 luciferase reporter, at 10 µM, active compounds read high

inhibition, inactive:
COc1cc(C(=O)Nc2ccc3c(c2)C(=O)N(CCC(=O)O)C3=O)cc(OC)c1OC 12.6%
Cc1cc(NC(=O)c2ccc3nc(-c4ccccc4)c(-c4ccccc4)nc3c2)no1 -16%
Cc1ccc2c(c1C)NC(C)CC2C (stereo not given) 11.1%
Cn1c(CCCNC(=O)c2ccccc2)nc2ccccc21 13.2%
CCOc1ccc(N2CC(C(=O)Nc3ccc(F)cc3F)CC2=O)cc1 (stereo not given) 6.56%
CC(=O)Nc1nc(C)c(-c2csc(Nc3ccc(O)cc3)n2)s1 20.1%
O=C(NCc1ccco1)C1CCN(C(=O)c2cc3sccc3n2Cc2ccc(F)cc2)CC1 17.8%
O=C(COC(=O)C1(c2ccccc2F)CCCC1)NC1CCS(=O)(=O)C1 (stereo not given) -1.97%
N#CC1=C(N)Oc2n[nH]c(-c3cccs3)c2C1c1cccs1 (stereo not given) 13.4%
NC(=O)C1(N2CCCCC2)CCN(Cc2ccccc2Cl)CC1 12.3%
CCCCc1ccc(NC(=O)c2c(C)noc2C)cc1 -8.01%
CC(=O)Oc1cccc(/C=c2\sc3nc(-c4ccco4)nn3c2=O)c1 21.5%
CCN(CC)S(=O)(=O)c1ccc2oc(C(=O)O)c(C)c2c1 5.96%
Cc1noc(C)c1COc1cccc(C(=O)Oc2ccc3c(c2)OCO3)c1 8.11%
CCOC(=O)COc1ccc(S(=O)(=O)Nc2ccc3c(c2)OCO3)cc1 12.4%
COc1ccc(N(CC(=O)N2CCN(Cc3ccc4c(c3)OCO4)CC2)S(C)(=O)=O)cc1OC 21.2%
CNC(=O)CN(C#N)c1nc(N(C)C)nc(N(C)C)n1 6.17%
COc1cccc(-n2c(C)nc3c(cnn3-c3ccc(C)cc3)c2=O)c1 -34.8%
Cc1ccccc1-c1nc(CN2CCC(C(=O)NCCCN3CCOCC3)CC2)c(C)o1 -3.78%
Cc1nc2cc(NC(=O)N3CC4(C)CC3CC(C)(C)C4)ccc2n1C (stereo not given) -4.69%
CS(=O)(=O)N(CC(=O)N1CCN(c2cccc(Cl)c2)CC1)C1CCCCC1 2.97%
CC(C)(C)n1ncc2c(=O)n(CC(=O)NCCc3ccccc3)cnc21 -40.8%
CCCCc1cc(=O)oc2cc(C)cc(OC(C)C(=O)O)c12 (stereo not given) 5.95%
CC(C)(C)c1ccccc1NC(=O)c1cccnc1 15.7%
Cc1cc(-c2ccccc2)c2nncn2n1 18.1%
Cc1ccc(-c2nnn(CC(=O)N(CC(=O)NCC3CCCO3)c3ccccc3)n2)o1 (stereo not given) 1.41%
C=CCSc1nnc(-c2ccccc2NC(C)=O)c(=O)[nH]1 -0.29%
Cn1c(=O)c2c(nc(SCC(=O)NCc3ccc4c(c3)OCO4)n2Cc2ccccc2)n(C)c1=O 12.6%
COc1cc(C(=O)N2CCC(c3nc(-c4cccnc4)no3)CC2)cc(OC)c1OC 5.18%
CC1CCc2nc(NC(=O)CN3CCN(Cc4ccc5c(c4)OCO5)CC3)sc2C1 (stereo not given) 11.9%
O=C(CCCn1c(=O)c2sccc2n(Cc2ccc(F)cc2)c1=O)NCc1ccco1 7.63%
Cc1ccc2cc(CN(CC(C)C)C(=O)C3CCCO3)c(=O)[nH]c2c1 (stereo not given) 3.89%
CCOc1ccc(C(=O)N(CN2CCCC2=O)c2ccc(C)cc2)cc1 -0.0171%
CCCCCc1c(O)c2ccccc2[nH]c1=O 11.7%
CC1CCN(S(=O)(=O)c2ccc(NC(=O)CSc3nnnn3C)cc2)CC1 10.9%
O=C(c1nc2n(n1)C(c1ccc(Cl)cc1)C=C(c1ccccc1)N2)N1CCOCC1 (stereo not given) 9.43%
Cc1nc2cccc(C(=O)NC3CCCCC3)c2o1 10.4%
COc1ccccc1-c1nnc2sc(-c3ccc(N(C)C)cc3)nn12 37.1%
O=C(Nc1cccc(C(F)(F)F)c1)c1cccnc1N1CCCC1 16.2%
CCNC(=O)C1CC(=O)N(Cc2ccc3c(c2)OCO3)C(=Nc2ccc(OCC)cc2)S1 (stereo not given) 17.9%
